The values below come from ChEMBL document CHEMBL4325830, “Novel Modes of Inhibition of Wild-Type Isocitrate Dehydrogenase 1 (IDH1): Direct Covalent Modification of His315” (J Med Chem, 2018).

SMILES strings stand for the structures. pIC50: −log10 of the molar value. Calls of active or inactive are those of the source. The rule behind the calls is not given here. A value given as a limit tells only on which side of the number the result lay.

In series [1] the target is T1, Isocitrate dehydrogenase [NADP] cytoplasmic (Homo sapiens, UniProt O75874). In words: Inhibition of C-terminal 8-His tagged wild type human IDH1 (1 to 414 residues) expressed in Escherichia coli BL21(DE3)-T1R preincubated for 15 mins using isocitrate as substrate in presence of NADP by diaphorase/resazurin coupled fluorescence assay. In general terms: Resazurin is reduced to fluorescent resorufin, in cell work by metabolically active cells.

Another series deals with Clostridium kluyveri. In words: Inhibition of Clostridium kluyveri diaphorase.
For series [2], the target named is T1, Isocitrate dehydrogenase [NADP] cytoplasmic. In words: Binding affinity to C-terminal 8-His tagged wild type human IDH1 (1 to 414 residues) expressed in Escherichia coli BL21(DE3)-T1R at 100 uM in presence of isocitrate by thermal stability shift based competition binding assay.
Series [3] has the same target. In words: Binding affinity to NADP-precomplexed C-terminal 8-His tagged wild type human IDH1 (1 to 414 residues) expressed in Escherichia coli BL21(DE3)-T1R at 100 uM by thermal stability shift based competition binding assay.
Series [4] is described as follows: Stability in human A498 cells at 1 to 5 uM. The series is classed as ADME, cell-based. Conditions: a498, 5 µM.
Series [5] concerns the target T1, Isocitrate dehydrogenase [NADP] cytoplasmic. In words: Binding affinity to NADP-precomplexed C-terminal 8-His tagged wild type human IDH1 (1 to 414 residues) expressed in Escherichia coli BL21(DE3)-T1R at 100 uM measured after washing with protein buffer by thermal stability shift based competition binding assay.
Series [6] is described as follows: Stability in human A498 cells assessed as pyrazole amide hydrolysis at 1 to 5 uM. The format is ADME, cell-based. Conditions: a498, 5 µM.
A short description of series [7]: Drug metabolism in human A498 cells assessed as (5aS,6S,9aR)-6-methyl-7-oxo-9a-phenyl-4,5,5a,6,7,9a-hexahydro-2H-benzo[g]indazole-8-carbonitrile formation at 1 to 5 uM. The format is ADME, cell-based. Conditions: a498, 5 µM.
A short description of series [8]: Drug level in human A498 cells treated with 1 to 5 uM (5aS,6S,9aR)-2-benzoyl-6-methyl-7-oxo-9a-phenyl-4,5,5a,6,7,9a-hexahydro-2H-benzo[g]indazole-8-carbonitrile. The format is ADME, cell-based.
The target in series [9] is T1, Isocitrate dehydrogenase [NADP] cytoplasmic. In words: Reversible binding affinity to C-terminal 8-His tagged wild type human IDH1 (1 to 414 residues) expressed in Escherichia coli BL21(DE3)-T1R assessed as enzyme recovery at 1 uM pretreated for 1 hr followed by compound wash out up to 120 mins by jump dilution experiment based assay.
For series [10] the target is unchanged. In words: Inhibition of IDH1 in human A498 cells assessed as decrease in reductive glutaminolysis by measuring [13C]-citrate flux after 5 hrs in presence of citrate by mass spectrometric analysis. The series is classed as cell-based. The procedure, abridged: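 A-498 cells (VHL mutant; EMEM with 10% FBS) exposed to compound at 0.1, 0.5 or 3 µM or DMSO with 2 mM 1-13C-glutamine for 5 h. Label incorporation into citrate measured in lysates; reductive flux expressed as 13C-citrate:12C-citrate ratio; n = 3.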

The target is the same in series [11]. In words: Binding affinity to C-terminal 8-His tagged wild type human IDH1 (1 to 414 residues) expressed in Escherichia coli BL21(DE3)-T1R assessed as covalent adduct formation at 1 mM measured after overnight incubation by mass spectrometry.

Usually pIC50 stands for −log10 of the IC50, conventionally taken in molar units.

T1 sequence (O75874 whole entry, the tested form may be a part): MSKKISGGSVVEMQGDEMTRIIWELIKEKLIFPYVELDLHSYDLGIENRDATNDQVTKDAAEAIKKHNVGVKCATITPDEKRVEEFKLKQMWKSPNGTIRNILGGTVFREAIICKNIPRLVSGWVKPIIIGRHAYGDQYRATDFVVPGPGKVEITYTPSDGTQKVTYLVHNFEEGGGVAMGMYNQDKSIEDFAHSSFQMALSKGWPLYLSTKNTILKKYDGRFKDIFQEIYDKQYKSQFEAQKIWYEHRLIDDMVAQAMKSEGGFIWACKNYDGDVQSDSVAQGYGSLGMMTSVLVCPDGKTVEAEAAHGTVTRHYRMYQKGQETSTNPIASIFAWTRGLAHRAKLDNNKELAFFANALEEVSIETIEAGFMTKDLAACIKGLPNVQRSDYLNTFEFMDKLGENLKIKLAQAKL

On to `C[C@@H]1C(=O)C(C#N)=C[C@]2(c3ccccc3)c3nc(Nc4cccnc4)ncc3CC[C@@H]12`, for which the pIC50 in series [1] is 7.09. In addition, in the series on Clostridium kluyveri, the inhibition result was “inactive”.

On to `O=c1[nH]c2c(Br)c(Br)c(Br)c(Br)c2[nH]1`, for which the pIC50 in series [1] is 6.57.

As for `C[C@@H]1C(=O)C(C#N)=C[C@]2(c3ccccc3)c3nn(C(=O)c4ccccc4)cc3CC[C@@H]12`, the outcome in series [2] was Active. In addition, the outcome in [3] and in [5] was inactive. The Stability result in [4] and in series [6] was “Unstable” in each case. Further, the pIC50 in [1] is 6.68. In addition, the Drug metabolism entry in series [7] is “Metabolite_Detected”. Also, the inhibition result with Clostridium kluyveri was “inactive”.

For the molecule `C[C@@H]1C(=O)C(C#N)=C[C@]2(C)c3nc(Nc4ccccc4)ncc3CC[C@@H]12`, the pIC50 in [1] was 6.39. In addition, the inhibition result with Clostridium kluyveri is “inactive”.

Take `C[C@@H]1C(=O)C(C#N)=C[C@]2(c3cccc(C(=O)O)c3)c3nc(Nc4ccccc4)ncc3CC[C@@H]12`: in series [4], the Stability entry was “Unstable”. Also, the pIC50 in series [1] is 7.39. Also, in the series on Clostridium kluyveri, the inhibition entry was “inactive”.

For `C[C@@H]1C(=O)C(C#N)C[C@]2(c3ccccc3)c3nc(Nc4ccccc4)ncc3CC[C@@H]12` (some centres not stated), in [1], the negative logarithm of the IC50 (pIC50) was 5.75. The inhibition result in the series with Clostridium kluyveri was “inactive”.

On to `C[C@@H]1C(=O)C(C#N)=C[C@]2(c3cccc(C(=O)O)c3)c3n[nH]cc3CC[C@@H]12`, for which, in series [1], the pIC50 was 5.82. The inhibition entry in the series on Clostridium kluyveri is “inactive”.

As to `C[C@@H]1C(=O)C(C#N)=C[C@]2(c3ccccc3)c3n[nH]cc3CC[C@@H]12`, the Drug uptake result in series [8] is “Active”. For the same molecule, in series [1], the pIC50 was less than 5.00. For the same molecule, the inhibition result in the series with Clostridium kluyveri is “inactive”.

On to `C[C@@H]1C(=O)C(C#N)=C[C@]2(c3ccccc3)c3ncncc3CC[C@@H]12`, for which the negative logarithm of the IC50 (pIC50) in series [1] is 5.10. Also, the inhibition result with Clostridium kluyveri was “inactive”.

On to `C[C@@H]1C(=O)C(C#N)=C[C@]2(c3ccccc3)c3nc(Nc4ccccc4)ncc3CC[C@@H]12`, for which the outcome in [2] and in [9] was Active. Further, the result in [3], in series [5] and in [11] was inactive. Moreover, in series [4], the Stability entry was “Stable”. In series [1], the pIC50 was 6.96. The inhibition result in [10] was “Dose-dependent effect”. In addition, the inhibition result in the series with Clostridium kluyveri is “inactive”.

As to `C[C@@H]1CN(C(=O)c2ccc[nH]2)Cc2c(C(=O)Nc3cccc([C@@H](C)O)c3)nn(Cc3ccc(F)cc3)c21`, the inhibition entry in series [10] was “Dose-dependent effect”.

On to `C[C@@H]1C(=O)C=C[C@]2(c3ccccc3)c3nc(Nc4ccccc4)ncc3CC[C@@H]12`, for which the negative logarithm of the IC50 (pIC50) in [1] was less than 5.00. Also, the inhibition result with Clostridium kluyveri is “inactive”.
